{"data": "Measurements of several laboratories", "HTR7": "5-hydroxytryptamine receptor 7 (HTR7, Homo sapiens, UniProt P34969)", "Integrin alpha-V/beta-6": "Integrin alpha-V/beta-6 (Homo sapiens, UniProt P06756+P18564)", "ST14": "Suppressor of tumorigenicity 14 protein (ST14, Homo sapiens, UniProt Q9Y5Y6)", "ERG11": "Lanosterol 14-alpha demethylase (ERG11, Candida albicans, UniProt P10613)", "note": "Lines come from different studies, so protocols differ."}
{"SMILES": "CCCCC1CNC2CCc3ccc(OC)cc3C12 (racemic)", "target": "HTR7", "test": "ligand displacement, radioligand", "endpoint": "Ki", "result": "586 nM"}
{"SMILES": "C[C@@H](O)[C@H](NC(=O)C(C)(C)NC(=O)[C@@H](N)CS)C(=O)N[C@@H](CCCNC(=N)N)C(=O)NCC(=O)N[C@@H](CC(=O)O)C(=O)N[C@@H](Cc1cccnc1)C(=O)N1CC(F)(F)C[C@H]1C(N)=O", "target": "Integrin alpha-V/beta-6", "test": "binding, BLI", "endpoint": "Kd", "result": "54900 nM"}
{"SMILES": "COCCC(=O)N[C@@H](CCC(N)=O)C(=O)N[C@@H](Cc1ccccc1)C(=O)N[C@@H](CCCNC(=N)N)C(=O)c1nc2ccccc2s1", "target": "ST14", "test": "cell-free assay", "endpoint": "Ki", "result": "0.94 nM"}
{"SMILES": "OC(COc1ccc(-c2nnco2)cc1)CN1CCN(CC(O)COc2ccc(-c3nnco3)cc2)CC1 (centres unmarked)", "target": "ERG11", "test": "enzyme activity, inhibitor, mass spectrometry", "endpoint": "IC50", "result": "> 50000 nM"}
{"SMILES": "CCN1CCN(Cc2ccc(Nc3ncc(F)c(-c4cc(F)c5nc6n(c5c4)[C@H](C)CCC6)n3)nc2)CC1", "target": "Multidrug and toxin extrusion protein 1 (SLC47A1, Homo sapiens, UniProt Q96FL8)", "test": "enzyme activity, inhibitor", "endpoint": "IC50", "result": "21.2 nM"}
{"SMILES": "CC1=CC(=O)[C@@H](O)[C@]2(C)[C@H]3[C@@H](O)[C@H](O)[C@@]4(C)OC[C@@]35[C@@H](C[C@@H]12)OC(=O)[C@H](O)[C@]54O", "target": "Serine/threonine-protein kinase pim-1 (PIM1, Homo sapiens, UniProt P11309)", "test": "binding, SPR", "endpoint": "Kd", "result": "6570 nM"}
{"SMILES": "CS(=O)(=O)N[C@@H](CCC(N)=O)C(=O)N[C@@H](Cc1ccccc1)C(=O)N[C@@H](CCCNC(=N)N)C(=O)c1nccs1", "target": "ST14", "test": "cell-free assay", "endpoint": "Ki", "result": "17 nM"}
{"SMILES": "CC(C)(NC(=O)[C@@H](N)CS)C(=O)N[C@@H](CO)C(=O)N[C@@H](CCCNC(=N)N)C(=O)NCC(=O)N[C@@H](CC(=O)O)C(=O)N[C@@H](Cc1c(F)c(F)c(F)c(F)c1F)C(=O)N1CCC(F)(F)C[C@H]1C(N)=O", "target": "Integrin alpha-V/beta-6", "test": "binding, BLI", "endpoint": "Kd", "result": "70400 nM"}
{"SMILES": "COc1cc2c(cc1OC)CN(CCc1ccc(NC(=O)c3cccc4c(=O)c5cccc(OC)c5[nH]c34)cc1)CC2", "target": "HTR7", "test": "cell-free assay", "endpoint": "Ki", "result": "235 nM"}
{"SMILES": "O=S(=O)(c1ccc(OCC(O)CN2CCCC2)c(Cl)c1)c1ccc(OCC(O)CN2CCCC2)c(Cl)c1 (centres unmarked)", "target": "ERG11", "test": "enzyme activity, inhibitor, mass spectrometry", "endpoint": "IC50", "result": "> 50000 nM"}
{"SMILES": "Cc1cc(O)c2c(=O)c3c(O)cc(O)c4c5c(O)cc(O)c6c(=O)c7c(O)cc(C)c8c1c2c(c34)c(c78)c65", "target": "Calreticulin (CALR, Homo sapiens, UniProt P27797)", "test": "binding, MST", "endpoint": "Kd", "result": "3680 nM"}
